Experimental findings from ChEMBL document CHEMBL1687907, “Incorporation of a bioactive reverse-turn heterocycle into a peptide template using solid-phase synthesis to probe melanocortin receptor selectivity and ligand conformations by 2D 1H NMR” (J Med Chem, 2011) are described below.

Activity calls are given as the source filed them. No cut-off for these calls is given here.

Holding throughout (type): functional, cell-based
The target of experiment [1] is Melanocyte-stimulating hormone receptor (Mus musculus, UniProt Q01727). In words: Agonist activity at mouse melanocortin 1 receptor expressed in HEK293 cells after 48 hrs by cAMP based beta-galactosidase reporter gene assay. On the technique in general: A reporter such as luciferase makes a cellular process visible.
For the next experiment, the target named is Melanocortin receptor 3 (Mus musculus, UniProt P33033). Put plainly: Agonist activity at mouse melanocortin 3 receptor expressed in HEK293 cells after 48 hrs by cAMP based beta-galactosidase reporter gene assay.
The target of the next experiment is Melanocortin receptor 4 (Mus musculus, UniProt P56450). Put plainly: Agonist activity at mouse melanocortin 4 receptor expressed in HEK293 cells after 48 hrs by cAMP based beta-galactosidase reporter gene assay.
A further experiment deals with Melanocortin receptor 5 (Mus musculus, UniProt P41149). Put plainly: Agonist activity at mouse melanocortin 5 receptor expressed in HEK293 cells after 48 hrs by cAMP based beta-galactosidase reporter gene assay.
Experiment [2] addresses Melanocortin receptor 3 (Mus musculus) (UniProt P33033). In words: Agonist activity at mouse melanocortin 3 receptor expressed in HEK293 cells at 100 uM after 48 hrs by cAMP based beta-galactosidase reporter gene assay. The method in brief:
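HEK-293 cells stably expressing mouse MC3R were CRE/β-galactosidase reporter transfected and stimulated 48 h later for 6 h in IBMX/BSA DMEM. Peptide concentrations reached 100 µM. ONPG read at OD405, normalized to protein and forskolin.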

Melanocyte-stimulating hormone receptor, sequence (Q01727 whole entry): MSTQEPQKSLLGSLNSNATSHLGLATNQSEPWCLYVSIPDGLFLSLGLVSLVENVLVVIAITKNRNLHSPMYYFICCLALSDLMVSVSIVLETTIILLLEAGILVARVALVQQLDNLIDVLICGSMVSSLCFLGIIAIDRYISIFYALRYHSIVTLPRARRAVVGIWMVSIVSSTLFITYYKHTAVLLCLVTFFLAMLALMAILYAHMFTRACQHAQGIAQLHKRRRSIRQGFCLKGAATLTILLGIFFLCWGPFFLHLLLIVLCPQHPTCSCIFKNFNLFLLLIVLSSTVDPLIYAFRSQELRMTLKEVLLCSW
Melanocortin receptor 5, sequence (P41149 whole entry): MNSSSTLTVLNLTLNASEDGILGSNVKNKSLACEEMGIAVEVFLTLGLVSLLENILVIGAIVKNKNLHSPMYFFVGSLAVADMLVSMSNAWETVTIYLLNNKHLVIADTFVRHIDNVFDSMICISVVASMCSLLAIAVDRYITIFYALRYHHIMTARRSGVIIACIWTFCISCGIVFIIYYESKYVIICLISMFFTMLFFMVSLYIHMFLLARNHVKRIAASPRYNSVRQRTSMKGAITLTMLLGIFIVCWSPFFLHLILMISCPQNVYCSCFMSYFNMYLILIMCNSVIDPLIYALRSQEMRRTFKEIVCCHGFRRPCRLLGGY
Melanocortin receptor 4, sequence (P56450 whole entry): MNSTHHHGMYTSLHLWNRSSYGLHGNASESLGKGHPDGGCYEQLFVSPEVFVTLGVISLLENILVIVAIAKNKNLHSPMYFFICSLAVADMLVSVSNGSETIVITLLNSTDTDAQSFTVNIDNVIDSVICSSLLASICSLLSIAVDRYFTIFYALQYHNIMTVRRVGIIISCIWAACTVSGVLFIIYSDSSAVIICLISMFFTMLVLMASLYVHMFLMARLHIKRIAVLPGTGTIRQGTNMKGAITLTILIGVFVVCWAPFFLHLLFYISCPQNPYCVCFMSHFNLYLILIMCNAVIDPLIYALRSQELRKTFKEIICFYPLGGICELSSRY
Melanocortin receptor 3, sequence (P33033 whole entry): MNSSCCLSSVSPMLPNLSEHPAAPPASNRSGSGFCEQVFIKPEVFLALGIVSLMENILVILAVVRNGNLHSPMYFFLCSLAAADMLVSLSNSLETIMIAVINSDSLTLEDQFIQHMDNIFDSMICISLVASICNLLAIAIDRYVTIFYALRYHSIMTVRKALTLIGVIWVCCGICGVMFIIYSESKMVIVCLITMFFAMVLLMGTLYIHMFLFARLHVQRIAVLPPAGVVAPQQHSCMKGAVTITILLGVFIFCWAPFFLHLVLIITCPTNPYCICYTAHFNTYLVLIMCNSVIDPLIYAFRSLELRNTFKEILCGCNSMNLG
Melanocortin receptor 3 (Mus musculus), sequence (P33033 whole entry): as above

On to `C[C@@H]1NC(=O)[C@H](CC(N)=O)NC(=O)[C@H](Cc2c[nH]c3ccccc23)NC(=O)[C@H](CCCN=C(N)N)NC(=O)[C@@H](Cc2ccccc2)NC(=O)[C@H](Cc2cnc[nH]2)NC(=O)[C@@H](NC(=O)[C@@H](N)Cc2ccc(O)cc2)CSSC[C@@H](C(=O)N[C@@H](Cc2ccc(O)cc2)C(N)=O)NC(=O)[C@H](Cc2ccccc2)NC1=O`, for which the concentration giving a half-maximal response (EC50) (usually the concentration at which the effect is half-maximal) in experiment [1] turned out to be 0.00035 µM; on Melanocortin receptor 3 it was 0.002 µM; on Melanocortin receptor 4, 0.00027 µM; at Melanocortin receptor 5, 0.0023 µM.
In turn, `C[C@@H]1NC(=O)[C@H](CC(N)=O)NC(=O)[C@H](Cc2c[nH]c3ccccc23)NC(=O)[C@H](CCCNC(=N)N)N2C[C@@H](Cc3ccccc3)NC(=O)[C@@H](CSCC2=O)NC(=O)[C@H](Cc2cnc[nH]2)NC(=O)[C@@H](NC(=O)[C@@H](N)Cc2ccc(O)cc2)CSSC[C@@H](C(=O)N[C@@H](Cc2ccc(O)cc2)C(N)=O)NC(=O)[C@H](Cc2ccccc2)NC1=O` had a half-maximal effective concentration (EC50) on Melanocortin receptor 4 of 3.21 µM.
For `CC(=O)N[C@@H](Cc1cnc[nH]1)C(=O)N[C@H](Cc1ccccc1)C(=O)N[C@@H]1CSCC(=O)N([C@@H](Cc2c[nH]c3ccccc23)C(N)=O)C[C@H](CCCN=C(N)N)NC1=O`, the EC50 amounted to 0.164 µM in experiment [1], 7.6 µM at Melanocortin receptor 3, 0.65 µM at Melanocortin receptor 4 and 0.335 µM on Melanocortin receptor 5.
The corresponding values for `C[C@@H]1NC(=O)[C@H](CC(N)=O)NC(=O)[C@H](Cc2c[nH]c3ccccc23)N2C[C@H](CCCN=C(N)N)NC(=O)[C@H](CSCC2=O)NC(=O)[C@@H](Cc2ccccc2)NC(=O)[C@H](Cc2cnc[nH]2)NC(=O)[C@@H](NC(=O)[C@@H](N)Cc2ccc(O)cc2)CSSC[C@@H](C(=O)N[C@@H](Cc2ccc(O)cc2)C(N)=O)NC(=O)[C@H](Cc2ccccc2)NC1=O` are 0.033 µM, 0.495 µM, 0.085 µM and 0.072 µM.
As to `C[C@@H]1NC(=O)[C@H](CC(N)=O)NC(=O)[C@H](Cc2c[nH]c3ccccc23)NC(=O)[C@H](CCCNC(=N)N)N2C[C@@H](Cc3ccccc3)NC(=O)[C@H](CSCC2=O)NC(=O)[C@H](Cc2cnc[nH]2)NC(=O)[C@@H](NC(=O)[C@@H](N)Cc2ccc(O)cc2)CSSC[C@@H](C(=O)N[C@@H](Cc2ccc(O)cc2)C(N)=O)NC(=O)[C@H](Cc2ccccc2)NC1=O`, the outcome in experiment [2] was inactive.
Same read-out and setting: under `C[C@@H]1NC(=O)[C@H](CC(N)=O)NC(=O)[C@H](Cc2c[nH]c3ccccc23)NC(=O)[C@H](CCCNC(=N)N)NC(=O)[C@@H](Cc2ccccc2)N2C[C@H](Cc3cnc[nH]3)NC(=O)[C@@H](CSCC2=O)NC(=O)[C@@H](NC(=O)[C@@H](N)Cc2ccc(O)cc2)CSSC[C@@H](C(=O)N[C@@H](Cc2ccc(O)cc2)C(N)=O)NC(=O)[C@H](Cc2ccccc2)NC1=O` stands “inactive”.
